The text below walks through data of ChEMBL document CHEMBL5653631, “A Potent and Selective ULK1 Inhibitor Suppresses Autophagy and Sensitizes Cancer Cells to Nutrient Stress” (iScience, 2018).

Assay [1] addresses Calcium/calmodulin-dependent protein kinase type 1B (Homo sapiens) (UniProt Q6P2M8). As to the kind of experiment: Inhibition of human recombinant CaMK1b at 40 nM related to control ULK1.
Assay [2] concerns the target Ephrin type-A receptor 2 (Homo sapiens) (UniProt P29317). The assay can be described thus: Inhibition of human recombinant EphA2 at 40 nM in presence of ATP by radiometric assay relative to control.
Assay [3] addresses T1, Inhibitor of nuclear factor kappa-B kinase subunit beta (Homo sapiens) (UniProt O14920).
T1 sequence (whole entry): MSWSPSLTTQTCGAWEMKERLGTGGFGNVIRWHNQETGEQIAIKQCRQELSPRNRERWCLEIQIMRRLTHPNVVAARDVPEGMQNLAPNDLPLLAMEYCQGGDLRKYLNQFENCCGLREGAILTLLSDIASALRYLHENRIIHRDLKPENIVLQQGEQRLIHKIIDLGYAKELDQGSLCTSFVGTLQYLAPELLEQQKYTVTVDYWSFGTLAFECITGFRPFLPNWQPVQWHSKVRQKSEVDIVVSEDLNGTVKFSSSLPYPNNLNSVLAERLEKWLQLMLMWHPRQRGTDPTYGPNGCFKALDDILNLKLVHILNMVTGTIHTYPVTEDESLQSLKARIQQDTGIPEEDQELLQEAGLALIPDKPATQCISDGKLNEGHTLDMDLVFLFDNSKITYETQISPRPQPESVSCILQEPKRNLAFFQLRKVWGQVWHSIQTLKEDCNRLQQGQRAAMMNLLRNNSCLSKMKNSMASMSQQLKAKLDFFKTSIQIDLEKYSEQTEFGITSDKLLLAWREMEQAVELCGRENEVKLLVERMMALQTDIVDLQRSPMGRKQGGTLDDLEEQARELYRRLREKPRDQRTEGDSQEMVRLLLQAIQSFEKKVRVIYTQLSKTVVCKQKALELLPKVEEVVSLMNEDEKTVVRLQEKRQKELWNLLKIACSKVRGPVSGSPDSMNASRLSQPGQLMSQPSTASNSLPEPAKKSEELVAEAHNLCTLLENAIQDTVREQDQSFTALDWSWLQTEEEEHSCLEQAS
The assay can be described thus: Inhibition of human recombinant IKKb at 40 nM in presence of ATP by radiometric assay relative to control.

The target of assay [4] is MAP kinase-activated protein kinase 3 (Homo sapiens) (UniProt Q16644). As to the kind of experiment: Inhibition of human recombinant MAPKAPK3 at 40 nM related to control ULK1.
Assay [5] concerns the target Receptor-type tyrosine-protein kinase FLT3 (Homo sapiens) (UniProt P36888). The assay can be described thus: Inhibition of human recombinant FLT3 at 40 nM in presence of ATP by radiometric assay relative to control.
For assay [6], the target named is Mitogen-activated protein kinase kinase kinase 10 (Homo sapiens) (UniProt Q02779). As to the kind of experiment: Inhibition of human recombinant MLK2 at 500 nM related to control ULK1.
Assay [7] deals with T2, Ephrin type-A receptor 8 (Homo sapiens) (UniProt P29322).
T2 sequence (whole entry): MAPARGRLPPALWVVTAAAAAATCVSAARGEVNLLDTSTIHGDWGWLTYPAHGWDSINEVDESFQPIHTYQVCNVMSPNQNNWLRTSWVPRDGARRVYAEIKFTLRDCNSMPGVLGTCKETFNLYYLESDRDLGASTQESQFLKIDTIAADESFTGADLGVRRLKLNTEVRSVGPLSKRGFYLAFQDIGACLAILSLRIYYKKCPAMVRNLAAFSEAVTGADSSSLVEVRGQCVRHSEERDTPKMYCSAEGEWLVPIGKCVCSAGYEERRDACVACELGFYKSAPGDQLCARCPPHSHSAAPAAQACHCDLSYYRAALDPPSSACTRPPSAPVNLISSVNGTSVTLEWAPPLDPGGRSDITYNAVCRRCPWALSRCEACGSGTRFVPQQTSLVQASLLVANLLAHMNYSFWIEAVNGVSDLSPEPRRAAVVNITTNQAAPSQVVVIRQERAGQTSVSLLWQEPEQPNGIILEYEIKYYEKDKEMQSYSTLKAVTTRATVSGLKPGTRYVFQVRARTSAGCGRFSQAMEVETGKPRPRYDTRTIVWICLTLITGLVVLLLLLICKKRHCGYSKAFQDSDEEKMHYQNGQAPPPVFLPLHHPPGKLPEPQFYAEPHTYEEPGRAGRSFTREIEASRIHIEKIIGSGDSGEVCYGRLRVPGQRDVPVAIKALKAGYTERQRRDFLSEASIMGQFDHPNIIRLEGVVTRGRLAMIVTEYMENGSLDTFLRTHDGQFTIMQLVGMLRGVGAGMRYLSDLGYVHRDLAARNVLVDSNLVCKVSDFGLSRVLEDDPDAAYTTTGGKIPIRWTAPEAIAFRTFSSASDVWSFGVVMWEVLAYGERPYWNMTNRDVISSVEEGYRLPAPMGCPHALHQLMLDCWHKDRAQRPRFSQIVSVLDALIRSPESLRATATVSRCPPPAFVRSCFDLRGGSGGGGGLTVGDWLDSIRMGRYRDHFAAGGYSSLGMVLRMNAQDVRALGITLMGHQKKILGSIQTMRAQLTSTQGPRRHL
As to the kind of experiment: Inhibition of human recombinant EphA8 at 500 nM in presence of ATP by radiometric assay relative to control.

Assay [8] concerns the target Dual specificity tyrosine-phosphorylation-regulated kinase 1A (Homo sapiens) (UniProt Q13627). The assay can be described thus: Inhibition of human recombinant DYRK1A at 15 nM related to control ULK1.
Assay [9] has as its target T3, Activin receptor type-1 (Homo sapiens) (UniProt Q04771).
T3 sequence (whole entry): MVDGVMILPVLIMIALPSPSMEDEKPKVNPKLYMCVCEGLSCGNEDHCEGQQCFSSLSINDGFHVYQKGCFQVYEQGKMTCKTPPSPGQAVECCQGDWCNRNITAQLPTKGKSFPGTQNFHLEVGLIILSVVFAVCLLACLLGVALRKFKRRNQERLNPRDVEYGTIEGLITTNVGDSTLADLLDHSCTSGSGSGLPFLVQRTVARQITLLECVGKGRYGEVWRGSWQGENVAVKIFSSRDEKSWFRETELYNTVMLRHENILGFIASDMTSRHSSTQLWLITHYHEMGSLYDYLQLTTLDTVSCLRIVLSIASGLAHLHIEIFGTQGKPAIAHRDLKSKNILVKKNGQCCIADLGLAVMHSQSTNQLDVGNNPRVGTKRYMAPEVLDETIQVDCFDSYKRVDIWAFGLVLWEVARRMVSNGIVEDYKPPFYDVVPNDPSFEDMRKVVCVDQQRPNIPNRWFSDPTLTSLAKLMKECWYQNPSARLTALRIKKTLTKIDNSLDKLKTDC
As to the kind of experiment: Inhibition of human recombinant ALK2 at 15 nM in presence of ATP by radiometric assay relative to control. The method in brief:
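Panel of 327 recombinant human kinases, each assayed in vitro by radiometric activity assay in duplicate at a single inhibitor concentration per compound, chosen with reference to its ULK1 inhibition. Activity remaining was expressed as percent of vehicle control, and percent inhibition was calculated as 100 minus percent activity remaining.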

Assay [10] has as its target NT-3 growth factor receptor (Homo sapiens) (UniProt Q16288). As to the kind of experiment: Inhibition of human recombinant TRKC at 15 nM related to control ULK1.

MAP kinase-activated protein kinase 3 (Homo sapiens), sequence (Q16644 whole entry, looked up): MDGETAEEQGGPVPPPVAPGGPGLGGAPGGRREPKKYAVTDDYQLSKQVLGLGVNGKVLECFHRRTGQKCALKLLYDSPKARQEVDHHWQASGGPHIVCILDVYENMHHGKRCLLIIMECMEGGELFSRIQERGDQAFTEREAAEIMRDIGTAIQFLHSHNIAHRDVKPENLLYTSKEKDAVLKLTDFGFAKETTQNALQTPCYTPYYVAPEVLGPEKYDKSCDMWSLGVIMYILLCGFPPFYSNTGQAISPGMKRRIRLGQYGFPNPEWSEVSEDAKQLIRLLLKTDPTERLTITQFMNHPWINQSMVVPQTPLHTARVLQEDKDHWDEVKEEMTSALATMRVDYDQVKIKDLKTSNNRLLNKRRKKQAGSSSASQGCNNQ
Ephrin type-A receptor 2 (Homo sapiens), sequence (P29317 whole entry): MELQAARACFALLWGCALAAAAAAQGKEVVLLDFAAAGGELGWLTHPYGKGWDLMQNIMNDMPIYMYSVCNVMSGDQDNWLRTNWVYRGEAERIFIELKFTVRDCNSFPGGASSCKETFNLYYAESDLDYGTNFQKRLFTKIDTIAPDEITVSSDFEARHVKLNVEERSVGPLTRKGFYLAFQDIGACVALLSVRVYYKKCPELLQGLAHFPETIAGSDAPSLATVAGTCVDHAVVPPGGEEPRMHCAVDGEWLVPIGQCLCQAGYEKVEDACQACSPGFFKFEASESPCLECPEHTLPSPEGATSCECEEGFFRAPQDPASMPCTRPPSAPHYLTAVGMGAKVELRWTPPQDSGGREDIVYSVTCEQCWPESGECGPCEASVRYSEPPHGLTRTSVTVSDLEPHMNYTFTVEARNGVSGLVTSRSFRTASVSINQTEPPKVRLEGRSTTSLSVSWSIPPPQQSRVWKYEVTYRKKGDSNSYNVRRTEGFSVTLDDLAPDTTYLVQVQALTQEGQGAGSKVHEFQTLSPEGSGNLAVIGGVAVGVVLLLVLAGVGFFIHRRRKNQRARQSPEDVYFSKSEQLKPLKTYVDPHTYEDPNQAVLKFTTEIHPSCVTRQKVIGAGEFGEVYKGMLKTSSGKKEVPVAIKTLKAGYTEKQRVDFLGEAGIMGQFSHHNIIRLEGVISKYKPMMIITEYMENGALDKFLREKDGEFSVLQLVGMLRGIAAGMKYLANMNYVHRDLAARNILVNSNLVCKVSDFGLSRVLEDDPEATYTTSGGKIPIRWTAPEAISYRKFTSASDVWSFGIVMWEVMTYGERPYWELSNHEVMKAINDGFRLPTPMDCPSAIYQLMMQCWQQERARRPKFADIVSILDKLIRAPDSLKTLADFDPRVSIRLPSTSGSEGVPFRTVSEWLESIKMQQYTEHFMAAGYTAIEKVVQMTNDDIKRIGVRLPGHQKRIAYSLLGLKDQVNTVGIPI
NT-3 growth factor receptor (Homo sapiens), sequence (Q16288 32-839 limits assumed): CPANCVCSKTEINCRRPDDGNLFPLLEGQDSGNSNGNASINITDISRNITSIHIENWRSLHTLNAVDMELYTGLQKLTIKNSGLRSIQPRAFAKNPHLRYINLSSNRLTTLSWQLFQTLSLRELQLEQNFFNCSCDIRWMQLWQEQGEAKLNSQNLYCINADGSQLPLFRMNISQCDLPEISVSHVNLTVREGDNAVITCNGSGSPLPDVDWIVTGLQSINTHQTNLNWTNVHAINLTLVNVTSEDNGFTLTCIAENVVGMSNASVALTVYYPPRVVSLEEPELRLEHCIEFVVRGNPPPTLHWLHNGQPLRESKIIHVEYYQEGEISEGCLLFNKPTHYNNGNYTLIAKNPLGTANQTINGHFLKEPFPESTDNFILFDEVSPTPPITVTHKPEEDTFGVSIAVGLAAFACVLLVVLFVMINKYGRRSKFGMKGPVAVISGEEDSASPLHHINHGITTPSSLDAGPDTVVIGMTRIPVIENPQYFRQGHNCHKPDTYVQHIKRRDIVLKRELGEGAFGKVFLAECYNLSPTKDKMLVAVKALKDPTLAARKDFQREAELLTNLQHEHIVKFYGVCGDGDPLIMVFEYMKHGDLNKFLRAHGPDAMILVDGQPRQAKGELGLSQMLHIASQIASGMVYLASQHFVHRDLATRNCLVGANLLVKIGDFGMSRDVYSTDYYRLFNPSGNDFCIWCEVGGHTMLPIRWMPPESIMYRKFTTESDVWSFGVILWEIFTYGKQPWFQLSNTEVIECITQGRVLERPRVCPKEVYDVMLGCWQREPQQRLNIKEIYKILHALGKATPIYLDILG
Mitogen-activated protein kinase kinase kinase 10 (Homo sapiens), sequence (Q02779 whole entry, looked up): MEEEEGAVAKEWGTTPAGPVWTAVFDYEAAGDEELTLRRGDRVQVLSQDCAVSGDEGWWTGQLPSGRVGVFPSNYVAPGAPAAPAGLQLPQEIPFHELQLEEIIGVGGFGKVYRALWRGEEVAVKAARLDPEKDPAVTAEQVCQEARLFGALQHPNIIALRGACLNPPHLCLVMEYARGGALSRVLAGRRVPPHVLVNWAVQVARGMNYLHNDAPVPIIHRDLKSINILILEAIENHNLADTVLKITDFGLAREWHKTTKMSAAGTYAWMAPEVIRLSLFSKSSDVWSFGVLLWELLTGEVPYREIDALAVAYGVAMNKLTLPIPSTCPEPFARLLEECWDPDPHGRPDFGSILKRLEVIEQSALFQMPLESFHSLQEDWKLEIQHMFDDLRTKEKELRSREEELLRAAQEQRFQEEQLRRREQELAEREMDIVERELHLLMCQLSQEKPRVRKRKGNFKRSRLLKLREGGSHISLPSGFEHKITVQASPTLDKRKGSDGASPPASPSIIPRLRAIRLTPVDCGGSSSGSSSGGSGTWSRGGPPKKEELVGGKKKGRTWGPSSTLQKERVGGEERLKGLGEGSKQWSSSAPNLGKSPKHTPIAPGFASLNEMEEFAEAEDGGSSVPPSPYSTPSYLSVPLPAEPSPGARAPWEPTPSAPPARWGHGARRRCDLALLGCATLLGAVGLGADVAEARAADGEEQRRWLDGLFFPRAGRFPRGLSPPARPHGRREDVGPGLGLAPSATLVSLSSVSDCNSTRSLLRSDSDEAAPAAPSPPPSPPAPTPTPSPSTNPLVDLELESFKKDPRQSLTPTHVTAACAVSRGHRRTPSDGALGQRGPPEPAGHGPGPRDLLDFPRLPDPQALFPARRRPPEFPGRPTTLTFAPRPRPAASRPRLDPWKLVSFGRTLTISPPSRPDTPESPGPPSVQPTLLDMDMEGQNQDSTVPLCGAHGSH
Calcium/calmodulin-dependent protein kinase type 1B (Homo sapiens), sequence (Q6P2M8 whole entry): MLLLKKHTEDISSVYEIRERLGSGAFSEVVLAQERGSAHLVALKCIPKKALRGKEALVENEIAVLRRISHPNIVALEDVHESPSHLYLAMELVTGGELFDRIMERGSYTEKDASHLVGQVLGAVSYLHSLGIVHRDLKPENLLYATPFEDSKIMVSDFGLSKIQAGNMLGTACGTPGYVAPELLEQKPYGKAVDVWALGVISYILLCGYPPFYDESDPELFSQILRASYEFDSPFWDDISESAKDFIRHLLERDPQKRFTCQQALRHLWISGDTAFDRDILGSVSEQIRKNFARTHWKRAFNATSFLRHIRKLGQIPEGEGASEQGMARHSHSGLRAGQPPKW
Receptor-type tyrosine-protein kinase FLT3 (Homo sapiens), sequence (P36888 whole entry): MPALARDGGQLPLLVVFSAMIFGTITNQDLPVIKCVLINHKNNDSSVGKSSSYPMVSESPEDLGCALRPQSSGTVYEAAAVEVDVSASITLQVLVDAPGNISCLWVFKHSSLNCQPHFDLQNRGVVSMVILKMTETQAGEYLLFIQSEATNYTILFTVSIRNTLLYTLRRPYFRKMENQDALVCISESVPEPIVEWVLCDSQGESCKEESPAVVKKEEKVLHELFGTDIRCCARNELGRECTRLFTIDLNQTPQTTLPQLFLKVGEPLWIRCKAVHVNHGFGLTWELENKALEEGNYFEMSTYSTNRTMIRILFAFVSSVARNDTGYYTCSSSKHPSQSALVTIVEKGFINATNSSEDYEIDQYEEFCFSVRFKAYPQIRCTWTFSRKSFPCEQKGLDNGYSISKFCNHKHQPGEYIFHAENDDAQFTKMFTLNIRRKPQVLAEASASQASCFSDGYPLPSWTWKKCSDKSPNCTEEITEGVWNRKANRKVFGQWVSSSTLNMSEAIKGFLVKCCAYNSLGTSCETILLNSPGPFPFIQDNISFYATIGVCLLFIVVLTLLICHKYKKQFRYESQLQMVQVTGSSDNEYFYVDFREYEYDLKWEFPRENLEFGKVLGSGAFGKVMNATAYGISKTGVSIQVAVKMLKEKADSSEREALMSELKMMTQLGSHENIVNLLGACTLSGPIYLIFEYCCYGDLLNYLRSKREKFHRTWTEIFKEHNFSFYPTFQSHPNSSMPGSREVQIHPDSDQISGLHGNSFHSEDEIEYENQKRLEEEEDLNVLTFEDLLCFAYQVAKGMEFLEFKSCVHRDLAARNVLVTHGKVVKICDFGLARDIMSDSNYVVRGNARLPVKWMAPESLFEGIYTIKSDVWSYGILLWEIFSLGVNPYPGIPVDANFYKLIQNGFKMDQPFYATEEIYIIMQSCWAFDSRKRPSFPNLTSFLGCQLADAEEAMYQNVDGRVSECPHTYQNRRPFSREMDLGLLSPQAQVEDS

Broadly, the inhibition is the drop in the measured response relative to a control, in per cent. Take `O=C(N[C@@H](C1CC1)C(F)(F)F)c1cc(-c2cnn3cc(-c4ccc(F)cc4)cnc23)cs1`: the fold change (FC) in assay [1] and in [4] was 0 each time. In addition, the inhibition in [2] stood at 2%; in [3], 0%; in assay [5] it was 19%.
Consider `CNC(=O)c1ccccc1Oc1nc(Nc2cc(OC)c(OC)c(OC)c2)ncc1Br`, for which, in [6], the fold change (FC) amounted to 0.95. The inhibition in assay [7] was 2%.
Regarding `CC(C)[C@H](NC(=O)c1cc(-c2cnn3cc(-c4ccc(OCCN5CCCCC5)cc4)cnc23)cs1)C(F)(F)F`, the fold change (FC) in assay [8] is 0.83; in assay [10], 0. In addition, the inhibition in assay [9] stood at 26%.
